In paper PMC11516114 (Protein Science : A Publication of the Protein Society, 2024):
Read-outs that look alike come from different tables or passages of the source.

Legend:
[1] = target: T1, wild-type HIF-2α PAS-B (Homo sapiens, UniProt Q99814); assay: Isothermal titration calorimetry; format: binding
Outline: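 Human HIF-2α PAS-B (residues 240–350), expressed with a cleavable His6-Gβ1 tag, purified by Ni2+ affinity, TEV cleavage, a second Ni2+ pass and size exclusion. ITC run at 25°C with protein (250–300 μM) titrated into 20 μM test compound: 25 injections, 250 s spacing, 350 rpm. Protein-into-buffer heats were subtracted.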

[2] = target: T1, wild-type HIF-2α PAS-B; conditions: previously measured, ref Key et al. [2009]; cited from earlier work

T1 sequence (Q99814 240-350): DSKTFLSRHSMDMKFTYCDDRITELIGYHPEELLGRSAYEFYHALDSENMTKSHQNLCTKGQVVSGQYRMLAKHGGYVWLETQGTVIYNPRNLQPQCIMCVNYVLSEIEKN

Kd [1] [nM]	Compound	Kd [2] [nM]
600 ± 60	O=[N+]([O-])c1cc(C(F)(F)F)ccc1NCc1ccsc1 [THS-017, 2‐nitro‐N‐[(thiophen‐3‐yl)methyl]‐4‐(trifluoromethyl)aniline]	590 ± 50
1350 ± 110	O=[N+]([O-])c1cc(C(F)(F)F)ccc1NCc1ccco1 [THS-020, N‐[(furan‐2‐yl)methyl]‐2‐nitro‐4‐(trifluoromethyl)aniline]	1500 ± 700
